From ChEMBL document CHEMBL3352004, “(7-Benzyloxy-2,3-dihydro-1H-pyrrolo[1,2-a]indol-1-yl)acetic Acids as S1P1 Functional Antagonists” (ACS Med Chem Lett, 2014)
Converted amounts (≈) assume the structure as drawn. Each block holds one compound with its values, some of them ahead of it. The source made the active and inactive calls. No cut-off for these calls is given here.

Legend:
[1] = molecular target: T1, Sphingosine 1-phosphate receptor 4 (Homo sapiens, UniProt O95977); test: Agonist activity at human S1P4 receptor by beta-arrestin recruitment assay
T1 sequence (O95977 whole entry): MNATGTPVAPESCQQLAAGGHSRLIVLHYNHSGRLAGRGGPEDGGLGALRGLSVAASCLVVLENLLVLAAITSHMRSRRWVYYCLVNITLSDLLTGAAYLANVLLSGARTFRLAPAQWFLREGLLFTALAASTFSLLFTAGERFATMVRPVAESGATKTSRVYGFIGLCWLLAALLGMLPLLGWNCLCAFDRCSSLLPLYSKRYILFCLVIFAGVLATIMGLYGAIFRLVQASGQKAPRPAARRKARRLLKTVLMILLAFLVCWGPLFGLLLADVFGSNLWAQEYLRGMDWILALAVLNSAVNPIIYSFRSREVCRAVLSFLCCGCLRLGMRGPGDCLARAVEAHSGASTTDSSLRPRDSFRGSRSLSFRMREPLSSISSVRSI

[2] = molecular target: T2, Sphingosine 1-phosphate receptor 4 (Homo sapiens) (UniProt O95977); test: Agonist activity at human S1P4 receptor by beta-arrestin recruitment assay relative to S1P
T2 sequence (whole entry): T1 sequence (O95977 whole entry)

[3] = molecular target: T3, Sphingosine 1-phosphate receptor 1 (Homo sapiens, UniProt P21453); test: Agonist activity at human S1P1 receptor assessed as cAMP accumulation by HTRF assay relative to S1P; type: functional
T3 sequence (P21453 whole entry): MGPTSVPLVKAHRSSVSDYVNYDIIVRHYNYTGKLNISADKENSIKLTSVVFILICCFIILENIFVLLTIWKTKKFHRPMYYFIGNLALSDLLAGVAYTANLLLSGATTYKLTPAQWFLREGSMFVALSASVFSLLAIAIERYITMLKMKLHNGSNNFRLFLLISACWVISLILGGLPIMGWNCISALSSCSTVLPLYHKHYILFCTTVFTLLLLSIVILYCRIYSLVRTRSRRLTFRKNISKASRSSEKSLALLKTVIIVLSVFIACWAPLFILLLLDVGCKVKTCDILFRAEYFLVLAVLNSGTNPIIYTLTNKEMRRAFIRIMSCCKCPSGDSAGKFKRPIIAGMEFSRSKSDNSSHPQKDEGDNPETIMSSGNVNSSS

[4] = molecular target: Sphingosine 1-phosphate receptor 1 (Rattus norvegicus) (UniProt P48303); test: Agonist activity at rat S1P1 receptor assessed as cAMP accumulation by HTRF assay relative to S1P; type: functional
Chain of Sphingosine 1-phosphate receptor 1 (Rattus norvegicus) (P48303 whole entry): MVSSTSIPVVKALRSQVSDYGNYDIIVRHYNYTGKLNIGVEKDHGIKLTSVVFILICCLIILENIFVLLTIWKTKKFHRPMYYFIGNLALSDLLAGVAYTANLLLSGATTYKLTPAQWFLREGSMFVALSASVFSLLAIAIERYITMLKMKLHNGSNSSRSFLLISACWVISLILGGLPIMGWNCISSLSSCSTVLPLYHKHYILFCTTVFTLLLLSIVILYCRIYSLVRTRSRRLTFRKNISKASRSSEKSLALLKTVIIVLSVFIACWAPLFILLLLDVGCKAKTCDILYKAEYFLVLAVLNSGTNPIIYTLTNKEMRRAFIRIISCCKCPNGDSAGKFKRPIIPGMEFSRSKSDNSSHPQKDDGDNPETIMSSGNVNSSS

[5] = Ratio of drug level in brain to plasma in Sprague-Dawley rat; type: ADME; conditions: read-out: BPR
Procedure, shortened: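 Abbreviated rat CNS distribution: a single 1.0 mg/kg oral dose, with brain and plasma drug levels measured over 6 h. Brain-to-plasma ratio derived from these levels.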

[6] = molecular target: T4, Sphingosine 1-phosphate receptor 5 (Homo sapiens, UniProt Q9H228); test: Agonist activity at human S1P5 receptor by beta-arrestin recruitment assay relative to S1P
T4 sequence (Q9H228 whole entry): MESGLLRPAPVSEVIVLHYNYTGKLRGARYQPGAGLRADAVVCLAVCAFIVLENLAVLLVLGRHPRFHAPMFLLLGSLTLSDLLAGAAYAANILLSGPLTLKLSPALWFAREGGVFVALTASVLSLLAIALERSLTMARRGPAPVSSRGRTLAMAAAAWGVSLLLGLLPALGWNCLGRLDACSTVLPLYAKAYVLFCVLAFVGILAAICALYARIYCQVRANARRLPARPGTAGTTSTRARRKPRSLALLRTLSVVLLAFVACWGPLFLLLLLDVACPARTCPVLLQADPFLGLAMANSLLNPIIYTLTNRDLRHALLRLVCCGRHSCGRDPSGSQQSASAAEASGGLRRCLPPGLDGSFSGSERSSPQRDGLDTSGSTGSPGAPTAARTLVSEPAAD

[7] = Elimination half life in Sprague-Dawley rat at 1 mg/kg, po; type: ADME, organism-based; parameters: dose 1 mg/kg, route oral; conditions: in vivo, read-out: beta t1/2 (converted)
[8] = molecular target: Sphingosine 1-phosphate receptor 1 (Mus musculus, UniProt O08530); test: Agonist activity at mouse S1P1 receptor assessed as cAMP accumulation by HTRF assay; type: functional
Chain of Sphingosine 1-phosphate receptor 1 (Mus musculus, UniProt O08530) (O08530 whole entry): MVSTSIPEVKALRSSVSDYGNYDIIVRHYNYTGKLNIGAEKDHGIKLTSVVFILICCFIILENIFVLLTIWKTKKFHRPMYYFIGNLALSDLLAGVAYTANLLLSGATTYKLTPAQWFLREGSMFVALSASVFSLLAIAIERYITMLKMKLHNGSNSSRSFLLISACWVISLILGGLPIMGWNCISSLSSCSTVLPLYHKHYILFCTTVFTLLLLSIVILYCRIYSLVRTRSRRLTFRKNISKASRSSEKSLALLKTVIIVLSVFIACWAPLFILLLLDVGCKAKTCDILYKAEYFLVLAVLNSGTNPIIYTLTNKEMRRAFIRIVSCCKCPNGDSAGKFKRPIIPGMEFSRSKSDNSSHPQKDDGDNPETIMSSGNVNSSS
Procedure, shortened: (§1)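 S1P1 engagement measured as cyclase activity in a homogeneous time-resolved fluorescence (HTRF) assay.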

[9] = molecular target: T3, Sphingosine 1-phosphate receptor 1; test: Agonist activity at human S1P1 receptor by beta-arrestin recruitment assay
[10] = molecular target: Sphingosine 1-phosphate receptor 1 (Macaca mulatta, UniProt H9EUW9); test: Agonist activity at monkey S1P1 receptor assessed as cAMP accumulation by HTRF assay; type: functional; procedure, shortened: as §1
Chain of Sphingosine 1-phosphate receptor 1 (Macaca mulatta, UniProt H9EUW9) (H9EUW9 whole entry): as the sequence (P21453 whole entry) above, with P3S, H12L, I37T, K41R, S189P, I241M, E365D counted along it

[11] = molecular target: Sphingosine 1-phosphate receptor 1 (Macaca mulatta) (UniProt H9EUW9); test: Agonist activity at monkey S1P1 receptor assessed as cAMP accumulation by HTRF assay relative to S1P; type: functional
Chain of Sphingosine 1-phosphate receptor 1 (Macaca mulatta) (H9EUW9 as listed by the source): as the sequence (P21453 whole entry) above, with P3S, H12L, I37T, K41R, S189P, I241M, E365D counted along it

[12] = molecular target: Voltage-gated inwardly rectifying potassium channel KCNH2 (Homo sapiens, UniProt Q12809); test: Binding affinity to human ERG
Chain of Voltage-gated inwardly rectifying potassium channel KCNH2 (Q12809 whole entry): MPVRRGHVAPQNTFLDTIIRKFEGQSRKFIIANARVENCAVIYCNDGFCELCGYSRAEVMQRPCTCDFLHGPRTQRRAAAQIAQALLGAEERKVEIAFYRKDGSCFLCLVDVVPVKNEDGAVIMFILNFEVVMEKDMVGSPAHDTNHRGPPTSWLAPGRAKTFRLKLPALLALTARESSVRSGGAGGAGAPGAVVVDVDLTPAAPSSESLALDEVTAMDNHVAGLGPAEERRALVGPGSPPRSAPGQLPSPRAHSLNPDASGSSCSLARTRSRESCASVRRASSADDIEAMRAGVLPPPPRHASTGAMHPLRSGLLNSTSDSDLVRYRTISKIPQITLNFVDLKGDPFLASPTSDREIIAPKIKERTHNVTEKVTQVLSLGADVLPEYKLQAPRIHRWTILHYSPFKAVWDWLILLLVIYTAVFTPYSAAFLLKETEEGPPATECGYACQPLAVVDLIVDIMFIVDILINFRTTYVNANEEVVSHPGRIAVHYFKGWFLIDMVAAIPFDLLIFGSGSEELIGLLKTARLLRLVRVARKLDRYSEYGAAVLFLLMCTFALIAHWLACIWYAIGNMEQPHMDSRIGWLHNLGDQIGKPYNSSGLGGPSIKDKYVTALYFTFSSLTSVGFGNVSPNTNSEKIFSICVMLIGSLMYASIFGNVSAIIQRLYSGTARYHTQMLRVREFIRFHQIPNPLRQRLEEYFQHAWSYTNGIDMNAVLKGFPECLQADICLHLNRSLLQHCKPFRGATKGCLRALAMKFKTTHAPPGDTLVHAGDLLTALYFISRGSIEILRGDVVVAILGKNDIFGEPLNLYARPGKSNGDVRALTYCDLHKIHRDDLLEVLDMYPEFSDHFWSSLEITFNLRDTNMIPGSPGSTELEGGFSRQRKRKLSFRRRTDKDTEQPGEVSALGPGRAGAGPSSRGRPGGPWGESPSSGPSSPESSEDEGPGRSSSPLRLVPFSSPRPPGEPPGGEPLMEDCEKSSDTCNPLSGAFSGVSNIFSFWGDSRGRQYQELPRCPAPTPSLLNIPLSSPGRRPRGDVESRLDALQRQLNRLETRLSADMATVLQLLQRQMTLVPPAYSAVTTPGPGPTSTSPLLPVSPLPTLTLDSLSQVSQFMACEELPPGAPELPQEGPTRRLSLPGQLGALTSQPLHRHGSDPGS

[13] = AUC (0 to infinity) in Sprague-Dawley rat at 1 mg/kg, iv or at 1 mg/kg, po; type: ADME, organism-based; conditions: plasma
Rattus norvegicus [14] = species on record: Rattus norvegicus; test: Reduction in lymphocyte count in Sprague-Dawley rat; type: functional, organism-based
Procedure, shortened: (§2)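 A PK/PD model relating plasma drug concentration to circulating lymphocyte counts was used to derive the plasma concentration that reduces lymphocytes by 50% (LL IC50, ng/mL).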

[15] = Cmax in Sprague-Dawley rat at 1 mg/kg, po; type: ADME, organism-based; parameters: dose 1 mg/kg, route oral; conditions: in vivo
[16] = Systemic clearance in Sprague-Dawley rat at 1 mg/kg, iv; type: ADME, organism-based; parameters: dose 1 mg/kg, route intravenous; conditions: in vivo
[17] = Volume of distribution at steady state in Sprague-Dawley rat at 1 mg/kg, iv; type: ADME, organism-based; parameters: dose 1 mg/kg, route intravenous; conditions: in vivo, read-out: Vdss
[18] = molecular target: T3, Sphingosine 1-phosphate receptor 1; test: Agonist activity at human S1P1 receptor assessed as cAMP accumulation by HTRF assay; type: functional; procedure, shortened: as §1
[19] = molecular target: Sphingosine 1-phosphate receptor 3 (Homo sapiens, UniProt Q99500); test: Agonist activity at human S1P3 receptor by beta-arrestin recruitment assay
Chain of Sphingosine 1-phosphate receptor 3 (Q99500 whole entry): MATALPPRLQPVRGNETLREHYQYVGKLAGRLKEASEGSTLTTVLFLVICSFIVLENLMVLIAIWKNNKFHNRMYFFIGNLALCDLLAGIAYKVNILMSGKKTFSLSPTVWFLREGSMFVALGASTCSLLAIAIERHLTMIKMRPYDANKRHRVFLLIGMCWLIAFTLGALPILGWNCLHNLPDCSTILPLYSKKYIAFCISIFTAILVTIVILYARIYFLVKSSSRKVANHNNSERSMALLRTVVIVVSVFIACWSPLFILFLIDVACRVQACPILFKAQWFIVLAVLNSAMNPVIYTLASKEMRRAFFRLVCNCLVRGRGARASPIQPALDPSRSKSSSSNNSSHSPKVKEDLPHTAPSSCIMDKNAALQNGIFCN

[20] = molecular target: Sphingosine 1-phosphate receptor 1 (Mus musculus) (UniProt O08530); test: Agonist activity at mouse S1P1 receptor assessed as cAMP accumulation by HTRF assay relative to S1P; type: functional
Chain of Sphingosine 1-phosphate receptor 1 (Mus musculus) (O08530 whole entry): as the sequence (O08530 whole entry) above

[21] = molecular target: Sphingosine 1-phosphate receptor 2 (Homo sapiens, UniProt O95136); test: Agonist activity at human S1P2 receptor by beta-arrestin recruitment assay
Chain of Sphingosine 1-phosphate receptor 2 (O95136 whole entry): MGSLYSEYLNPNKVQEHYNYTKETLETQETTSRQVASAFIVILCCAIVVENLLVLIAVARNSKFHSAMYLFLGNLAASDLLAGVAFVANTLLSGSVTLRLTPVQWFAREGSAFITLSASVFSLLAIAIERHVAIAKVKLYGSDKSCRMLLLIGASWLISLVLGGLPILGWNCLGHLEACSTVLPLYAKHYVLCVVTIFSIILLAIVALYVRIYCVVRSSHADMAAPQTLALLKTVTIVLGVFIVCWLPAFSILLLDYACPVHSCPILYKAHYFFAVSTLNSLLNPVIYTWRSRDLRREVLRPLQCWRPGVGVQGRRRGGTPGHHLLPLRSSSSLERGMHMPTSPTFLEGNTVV

[22] = molecular target: T3, Sphingosine 1-phosphate receptor 1; test: Agonist activity at human S1P1 receptor by beta-arrestin recruitment assay relative to S1P
Rattus norvegicus [23] = species on record: Rattus norvegicus; test: Toxicity in telemeterized rat assessed as effect on cardiovascular function; type: organism-based, Heart; conditions: in vivo
[24] = molecular target: T4, Sphingosine 1-phosphate receptor 5; test: Agonist activity at human S1P5 receptor by beta-arrestin recruitment assay
[25] = Tmax in Sprague-Dawley rat at 1 mg/kg, po; type: ADME, organism-based; parameters: dose 1 mg/kg, route oral; conditions: in vivo
[26] = molecular target: Sphingosine 1-phosphate receptor 1 (Rattus norvegicus, UniProt P48303); test: Agonist activity at rat S1P1 receptor assessed as cAMP accumulation by HTRF assay; type: functional; procedure, shortened: as §1
Chain of Sphingosine 1-phosphate receptor 1 (Rattus norvegicus, UniProt P48303) (P48303 whole entry): as the sequence (P48303 whole entry) above

Cytochrome P450 2C9 = Cytochrome P450 2C9 (Homo sapiens, UniProt P11712); test: Inhibition of CYP2C9 (unknown origin); type: ADME
Chain of Cytochrome P450 2C9 (P11712 whole entry): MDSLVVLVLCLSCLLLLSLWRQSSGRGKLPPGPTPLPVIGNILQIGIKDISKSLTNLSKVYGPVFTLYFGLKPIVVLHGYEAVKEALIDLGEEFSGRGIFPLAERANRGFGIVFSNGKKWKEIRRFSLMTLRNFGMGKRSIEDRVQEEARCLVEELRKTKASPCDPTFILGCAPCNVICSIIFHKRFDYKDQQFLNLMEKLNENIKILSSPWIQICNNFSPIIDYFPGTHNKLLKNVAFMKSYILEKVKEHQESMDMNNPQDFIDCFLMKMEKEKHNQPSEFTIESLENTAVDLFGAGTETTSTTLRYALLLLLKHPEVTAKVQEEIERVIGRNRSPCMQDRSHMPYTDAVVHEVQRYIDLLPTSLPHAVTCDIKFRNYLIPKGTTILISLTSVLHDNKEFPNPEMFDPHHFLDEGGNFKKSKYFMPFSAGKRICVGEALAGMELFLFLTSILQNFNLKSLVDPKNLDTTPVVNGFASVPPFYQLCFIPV

[27] = molecular target: P2Y purinoceptor (Rattus norvegicus); test: Binding affinity to P2Y purinoceptor (rat) by [35S]dATPalphaS competitive binding assay
[28] = molecular target: Sphingosine-1-phosphate receptor 1 (Canis lupus familiaris, UniProt W5VNF7); test: Agonist activity at dog S1P1 receptor assessed as cAMP accumulation by HTRF assay; type: functional; procedure, shortened: as §1
Chain of Sphingosine-1-phosphate receptor 1 (W5VNF7 whole entry): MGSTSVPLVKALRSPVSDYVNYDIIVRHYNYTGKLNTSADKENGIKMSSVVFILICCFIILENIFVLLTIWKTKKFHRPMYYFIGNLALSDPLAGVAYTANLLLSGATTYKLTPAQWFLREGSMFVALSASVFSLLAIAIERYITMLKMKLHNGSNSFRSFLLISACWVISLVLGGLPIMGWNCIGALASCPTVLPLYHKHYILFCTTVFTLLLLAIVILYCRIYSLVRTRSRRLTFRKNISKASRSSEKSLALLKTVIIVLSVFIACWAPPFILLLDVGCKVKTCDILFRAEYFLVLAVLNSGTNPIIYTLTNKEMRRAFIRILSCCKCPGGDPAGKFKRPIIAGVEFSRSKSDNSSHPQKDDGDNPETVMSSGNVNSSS

[29] = molecular target: Sphingosine-1-phosphate receptor 1 (Canis lupus familiaris) (UniProt W5VNF7); test: Agonist activity at dog S1P1 receptor assessed as cAMP accumulation by HTRF assay relative to S1P; type: functional
Chain of Sphingosine-1-phosphate receptor 1 (Canis lupus familiaris) (W5VNF7 as listed by the source): as the sequence (W5VNF7 whole entry) above

[30] = Oral bioavailability in Sprague-Dawley rat at 1 mg/kg; type: ADME, organism-based; conditions: in vivo
Mus musculus [31] = test: Reduction of disease index score in C57Bl/6 mouse experimental autoimmune encephalomyelitis model of multiple sclerosis at 0.1 to 0.3 mg/kg dosed for 24 days; type: functional, organism-based
Procedure, shortened: (§3)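 Female C57Bl/6 mice with EAE, a demyelinating autoimmune disease induced to model MS, given compound orally at 0.1, 0.3 or 1.0 mg/kg for 24 days alongside a vehicle group. Clinical scoring began on day 10: 0 healthy; 1 limp tail or hind-limb weakness; 2 limp tail plus limb weakness, or weakness of ≥2 limbs; 3 severe limb weakness or single-limb paralysis; 4 paralysis of ≥2 limbs; 5 death. Mean group score reported.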

Cytochrome P450 1A2 = Cytochrome P450 1A2 (Homo sapiens, UniProt P05177); test: Inhibition of CYP1A2 (unknown origin); type: ADME
Mus musculus [32] = test: Reduction of disease index score in C57Bl/6 mouse experimental autoimmune encephalomyelitis model of multiple sclerosis at 0.1 mg/kg dosed for 24 days; type: functional, organism-based; parameters: dose 0.1 mg/kg; procedure, shortened: as §3
[33] = Solubility in water in crystal phase; type: physicochemical
[34] = Solubility in water in L-lysine adduct form; type: physicochemical
[35] = Drug level in rat plasma at 1 mg/kg, po dosed for 6 consecutive days; type: ADME, organism-based; parameters: dose 1 mg/kg, route oral
Procedure, shortened: (§4)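 Repeat-dose rat CNS distribution: 1.0 mg/kg given on six consecutive days. Plasma, brain and CSF were sampled over the 24 h after the last dose. Average concentrations in brain and plasma gave the brain-to-plasma ratio.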

[36] = Cmax rat at 1000 mg/kg, po; type: ADME, organism-based; parameters: dose 1000 mg/kg, route oral; conditions: in vivo
[37] = Activation of Inward rectifier potassium channel in human atrial myocytes; type: cell-based; conditions: Cardiac atrium
Cytochrome P450 2D6 = Cytochrome P450 2D6 (Homo sapiens, UniProt P10635); test: Inhibition of CYP2D6 (unknown origin); type: ADME
[38] = Ratio of drug level in rat brain to plasma at 1 mg/kg, po dosed for 6 consecutive days; type: ADME, organism-based; parameters: dose 1 mg/kg, route oral; conditions: read-out: BPR; procedure, shortened: as §4
Mus musculus [39] = test: Prevention of severity of disease in C57Bl/6 mouse experimental autoimmune encephalomyelitis model of multiple sclerosis at 1 mg/kg dosed for 24 days; type: functional, organism-based; parameters: dose 1 mg/kg; procedure, shortened: as §3
Mus musculus [40] = species on record: Mus musculus; test: Reduction in lymphocyte count in mouse; type: functional, organism-based; procedure, shortened: as §2
Cytochrome P450 2C19 = Cytochrome P450 2C19 (Homo sapiens, UniProt P33261); test: Inhibition of CYP2C19 (unknown origin); type: ADME
Cytochrome P450 3A4 = Cytochrome P450 3A4 (Homo sapiens, UniProt P08684); test: Inhibition of CYP3A4 (unknown origin); type: ADME
[41] = Drug level in rat brain at 1 mg/kg, po dosed for 6 consecutive days; type: ADME, organism-based; parameters: dose 1 mg/kg, route oral; conditions: read-out: Drug uptake; procedure, shortened: as §4

EC50 [1]: 8600 nM
Emax [2]: 85%
Emax [3]: 94%
Emax [4]: 93%
Kp [5]: 0.09
Emax [6]: 84%
half-life [7]: 3.44 h
EC50 [8]: 0.05 nM
EC50 [9]: 0.63 nM
EC50 [10]: 0.038 nM
Emax [11]: 96%
AUC(0-inf) [13]: 4210 ng·h/mL
IC50 (Rattus norvegicus [14]): 0.0104 µg/mL (≈ 0.0237 µM)
Cmax [15]: 618 ng/mL
clearance [16]: 3.2 mL/min/kg
Vd [17]: 0.9 L/kg
EC50 [18]: 0.025 nM
EC50 [19]: > 10000 nM
Emax [20]: 104%
EC50 [21]: > 10000 nM
Emax [22]: 112%
EC50 [24]: 47 nM
Tmax [25]: 4 h
EC50 [26]: 0.072 nM
IC50 (Cytochrome P450 2C9): 8500 nM
IC50 ([27]; read-out: IC50): 390 nM
EC50 [28]: 0.049 nM
Emax [29]: 66%
bioavailability [30]: 76.4%
Structure (SMILES): CC(C)Oc1ccc(COc2ccc3c(c2)c(Cl)c2n3CC[C@@H]2CC(=O)O)cc1C#N
Activity [12]: Not Active
Activity (Rattus norvegicus [23]): Non-toxic

EC50 [1]: 85 nM
Emax [2]: 29%
IC50 (Cytochrome P450 1A2): > 50000 nM
solubility [33]: < 0.001 mg/mL
Emax [3]: 99%
Emax [4]: 81%
Kp [5]: 0.27
Emax [6]: 59%
solubility [34]: > 100 mg/mL
concentration at 6 days [35]: 352 ng/mL
half-life [7]: 5.09 h
EC50 [8]: 0.064 nM
EC50 [9]: 0.62 nM
EC50 [10]: 0.058 nM
Cmax [36]: 72200 ng/mL
EC50 [37]: 8.9 nM
Emax [11]: 84%
AUC(0-inf) [13]: 6160 ng·h/mL
IC50 (Rattus norvegicus [14]): 0.0254 µg/mL (≈ 0.0527 µM)
Cmax [15]: 584 ng/mL
IC50 (Cytochrome P450 2D6): > 50000 nM
clearance [16]: 1.54 mL/min/kg
Kp at 6 days [38]: 1.61
Vd [17]: 0.831 L/kg
EC50 [18]: 0.021 nM
IC50 (Mus musculus [40]): 0.0183 µg/mL (≈ 0.038 µM)
EC50 [19]: > 10000 nM
Emax [20]: 95%
IC50 (Cytochrome P450 2C19): > 50000 nM
EC50 [21]: > 10000 nM
Emax [22]: 112%
IC50 (Cytochrome P450 3A4): > 50000 nM
EC50 [24]: 19 nM
Tmax [25]: 4.67 h
EC50 [26]: 0.05 nM
IC50 (Cytochrome P450 2C9): > 50000 nM
IC50 [27]: Not Active
EC50 [28]: 0.049 nM
Emax [29]: 59%
concentration at 6 days [41]: 568 ng/mL
bioavailability [30]: 56.6%
Structure (SMILES): CC(C)Oc1ccc(COc2ccc3c(c2)c(Cl)c2n3CC[C@@H]2CC(=O)O)cc1C(F)(F)F
Activity (Mus musculus [31]): Dose-dependent effect
Activity (Mus musculus [32]): inactive
Activity [12]: Not Active
Activity (Mus musculus [39]): Active
Activity (Rattus norvegicus [23]): Non-toxic

EC50 [1]: 570 nM
Kp [5]: 0.53
half-life [7]: 9.16 h
EC50 [9]: 2.5 nM
AUC(0-inf) [13]: 5430 ng·h/mL
IC50 (Rattus norvegicus [14]): 0.0241 µg/mL (≈ 0.0527 µM)
Cmax [15]: 526 ng/mL
clearance [16]: 1.2 mL/min/kg
Vd [17]: 0.986 L/kg
EC50 [18]: 0.041 nM
EC50 [19]: > 10000 nM
EC50 [21]: > 10000 nM
EC50 [24]: 107 nM
Tmax [25]: 2.67 h
bioavailability [30]: 39%
Structure (SMILES): O=C(O)CC1CCn2c1cc1cc(OCc3ccc(C4CCCC4)c(C(F)(F)F)c3)ccc12 (stereo in doubt; 12a)
